Bioassay records (PubChem)
GASC-1 inh = inhibitors of human GASC-1 (JMJD2C) demethylase | Q9H3R0 | GST-JMJD2C(1-420) H3K9me3 demethylation, DELFIA europium | inhibition, % at 2.35 µM | 330,000 tested, 0.069% active | AID 2099;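 active = more than half of a compound's replicate wells show inhibition beyond 50%, single wells judged on their own value; inconclusive = some, but no more than half, of replicates pass 50% inhibition; inactive = no replicate passes 50% inhibition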;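 also: signal counts dimethyl H3K9 product captured on neutravidin plate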
proKLK7 act = activators of human kallikrein-7 zymogen. purified proKLK7, EDANS-DABCYL substrate fluorescence; 100% is mature enzyme control, 0% vehicle. activation, % at 7 µM. 370,000 tested, 0.9% active. AID 652039;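 active = activation above the mean of all tested compounds plus 3 SD, computed per campaign excluding outliers beyond control limits, cut at about 13% in these data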
ADAM10 inh = inhibits human ADAM10; recombinant ADAM10, EDANS/DABCYL FRET peptide cleavage, 3 h; inhibition, % at 7 µM; 370,000 tested, 0.62% active; AID 720582;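 active = inhibition above a per-campaign cutoff equal to the mean of compounds falling between control-based bounds plus 3 SD, cut at about 20% in these data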
Target sequence (O14672 214-748 limits assumed): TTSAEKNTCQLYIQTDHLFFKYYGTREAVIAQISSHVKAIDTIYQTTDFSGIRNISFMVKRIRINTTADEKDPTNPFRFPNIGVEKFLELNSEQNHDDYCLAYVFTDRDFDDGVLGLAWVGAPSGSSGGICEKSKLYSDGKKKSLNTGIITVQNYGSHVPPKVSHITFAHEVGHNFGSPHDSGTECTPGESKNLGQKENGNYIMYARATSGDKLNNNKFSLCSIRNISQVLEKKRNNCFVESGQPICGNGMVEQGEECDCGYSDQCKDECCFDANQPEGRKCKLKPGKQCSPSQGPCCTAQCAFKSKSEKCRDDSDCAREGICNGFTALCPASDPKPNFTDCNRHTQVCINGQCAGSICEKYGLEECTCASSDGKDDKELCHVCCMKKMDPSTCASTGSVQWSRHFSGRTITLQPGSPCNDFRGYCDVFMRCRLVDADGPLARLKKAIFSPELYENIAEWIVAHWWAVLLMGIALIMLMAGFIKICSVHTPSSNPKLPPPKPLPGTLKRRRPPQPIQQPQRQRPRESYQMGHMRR
NR2E3 ag-1 = NR2E3 (human) agonism. Q9Y5X4. GST-NR2E3/biotin-RetCOR TR-FRET, 1536-well. inhibition of corepressor binding, % at 4.78 µM. 320,000 tested, 0.12% active. AID 2300;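 active = percent inhibition above the cutoff of mean plus 3 SD of all tested compounds, set per screening campaign, cut at about 20% in these data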
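Assay system: NR2E3–RetCOR corepressor complex. Quantity: 1.35 nM GST-NR2E3. Buffer or medium: pH 7.5 Tris-based buffer. Reagent: biotinylated RetCOR corepressor at 7 nM final. Schedule: 5 h at 4 °C. Detection: TR-FRET, emission read at 617 and 671 nm. Replicates: one well per compound, singlicate testing.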
NR2E3 ag-2 = agonists of human NR2E3 nuclear receptor; Q9Y5X4; CHO-S Gal4-NCOR/VP16-NR2E3 two-hybrid, luciferase; inhibition of corepressor binding, % at 3.98 µM; 360,000 tested, 0.35% active; AID 602229;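 active = inhibition above the mean of all tested compounds plus 3 SD, cut at about 70% in these data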;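 also: higher means lower luciferase signal from less NR2E3 corepressor binding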
ADAM17 inh = inhibitors of human ADAM17 | P78536 | recombinant ADAM17, EDANS/DABCYL FRET peptide cleavage | inhibition, % at 6.95 µM | 370,000 tested, 0.83% active;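 active = inhibition above the mean of compounds lying between control limits plus 3 SD, set per campaign, cut at about 8.5% in these data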
proKLK7 act conf = proKLK7 activation, confirmation; shares compounds with proKLK7 act; purified proKLK7, EDANS-DABCYL substrate fluorescence; scaled: vehicle 0, mature enzyme 100; activation, % at 7 µM; 3,200 tested, 68% active;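 active = activation, as change over the incubation, above the mean of all tested compounds plus 3 SD, cut at about 13% in these data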
EDANS-DABCYL int = counter-screen for kallikrein-7 activators: EDANS-DABCYL optical interference | shares compounds with proKLK7 act | EDANS-DABCYL substrate fluorescence interference, no enzyme, 4 h; solvent 0%, active enzyme control 100% | activation, % at 7 µM | 3,200 tested, 80% active | AID 686952;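 active = activation above the all-compound mean plus 3 SD, ignoring values outside control-based bounds, cut at about 4.8% in these data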;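 also: value is the 4 h activation minus the activation read at time zero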
EDANS interf = optically interferes with EDANS-DABCYL fluorescence, kallikrein-7 activator counter-screen; EC50, µM; shares compounds with proKLK7 act; EDANS-DABCYL peptide fluorescence interference, no enzyme; 250 tested, 20% active;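 active = compounds that raise the fluorescence signal in this interference counterscreen, with EC50 at or below 10 µM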;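 also: intact quenched peptide substrate alone read at 355 nm excitation and 520 nm emission; signal is fluorescence gain from T0 to T4 after four hours at room temperature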
Hits are given with their value; n = inactive; u = inconclusive; x = not tested or not shown. Rows were chosen to be rich in hits. Some 2.5% of all compounds tested hit in one or more screens of this group.

SMILES | GASC-1 inh | proKLK7 act | ADAM10 inh | NR2E3 ag-1 | NR2E3 ag-2 | ADAM17 inh | proKLK7 act conf | EDANS-DABCYL int | others
COc1ccc(CC(N)c2csc(Nc3ccc(S(C)(=O)=O)cc3)n2)cc1 (stereo unspecified) | x | 27 | n | x | n | n | n | n
CCOC(=O)C(=O)N1CCC(C(=O)NC2CCCc3ccccc32)CC1 (stereo unspecified) | x | n | n | x | x | n | x | x
O=c1oc2c(CN3CCOCC3)c(O)c(Cl)cc2c2c1CCC2 | x | 122 | n | x | n | n | 81 | 78
O=C(NCCCN1CCOCC1)c1cc(-c2ccco2)nc2ccccc12 | n | 62 | n | x | n | n | 18 | 30
CC(C)(C)NC(=O)C[C@H]1C[C@H](C(=O)N2CCOCC2)[C@@]2(CCC3CCCC3)c3[nH]c4cc(-c5ccco5)ccc4c3CCN2C1=O | x | x | x | x | n | x | x | x
CN(C)c1oc(/C=C/c2ccccc2)nc1C#N | n | 58 | n | n | n | n | 69 | 62
C=C1C(=O)CC2=C1[C@](Cc1ccc(F)cc1)(C(=O)OC)N(C(=O)c1ccccc1)C2 | x | n | n | x | n | n | x | x
O=C(CCc1nc(-c2ccccc2F)no1)NCCc1c[nH]c2ccccc12 | x | n | n | x | x | n | x | x
COC(=O)C1CCN(C(=O)c2cc(-c3ccco3)nc3ccccc23)CC1 | n | 47.8 | n | x | n | n | 36.0 | 27.4 | EDANS interf=n
COc1cc(-c2cc(C(=O)Nc3cc(S(=O)(=O)N4CCOCC4)ccc3C)c3ccccc3n2)cc(OC)c1OC | x | 211 | n | x | n | n | 233 | 316
COCCn1c(-c2ccco2)nc2nc3ccccc3nc21 | n | 42.6 | n | n | n | n | 62.3 | 82.0
COc1cc(NC(=O)c2ccc3c(c2)S(=O)(=O)N=C2CCCCCN23)cc(OC)c1 | n | 15 | n | n | n | n | n | n
CN1C(=O)C[C@@](C#N)(C(=O)N2CCCC2)[C@H]1c1ccccc1 | x | n | n | x | x | n | x | x
N#CC1=C(N)Oc2cc(O)c(Cl)cc2C1c1ccccc1F (stereo unspecified) | n | 15.8 | n | n | n | n | n | n
COC(=O)Cc1c(C)c2ccc(OC(=O)c3ccccc3)cc2oc1=O | u | 422 | n | n | n | n | 632 | 512
COc1cc2c(cc1OC)CN(Cc1cc(=O)n3c(-c4ccccc4)csc3n1)CC2 | n | 33 | n | n | n | n | n | n
O=c1c2ccccc2[nH]c2ccccc12 | n | 17 | n | n | n | n | 17 | 24
CCOC(=O)N1CCN(C(=O)c2cc3c(s2)-c2ccccc2OC3)CC1 | n | 32 | n | n | n | n | n | n
Cc1cc(=O)oc2c(CN3CC(C)OC(C)C3)c(O)c(Cl)cc12 (stereo unspecified) | n | 149.4 | n | n | n | n | 67.2 | 74.4
CC(C)CCNC(=O)c1cc(-c2ccco2)nc2ccccc12 | n | 13 | n | n | n | n | n | n
COc1cccc(N2CCN(C(=O)c3cc4c(s3)-c3ccccc3OC4)CC2)c1 | n | 24 | n | n | n | n | n | 21
CNc1nc(-c2ccccc2)cc(C)c1S(C)(=O)=O | n | 20.0 | n | n | n | n | n | n
CCN1c2ccccc2-c2nc3ccccc3n2C1c1ccncc1 (stereo unspecified) | n | n | n | n | n | n | x | x
COCCCNC(=O)C1CCCN(S(=O)(=O)c2ccc(C)cc2)C1 (stereo unspecified) | n | n | n | n | n | n | x | x
NC(=O)c1cc2ccc(O)cc2oc1=NCc1ccccc1 | n | 69 | n | n | n | n | 117 | 125
SMILES | GASC-1 inh | proKLK7 act | ADAM10 inh | NR2E3 ag-1 | NR2E3 ag-2 | ADAM17 inh | proKLK7 act conf | EDANS-DABCYL int | others
COc1ccc2sc(C)cc(=O)c2c1 | x | 51 | n | x | n | n | 37 | 43
COC(=O)C1CN(Cc2cn(Cc3ccc(Cl)cc3)nn2)CCS(=O)(=O)N1Cc1ccc(C)cc1 (stereo unspecified) | x | n | n | x | x | n | x | x
CCc1c(C)c2cc(Cl)c(O)c(CN3CCCCC3)c2oc1=O | n | 51.1 | n | n | n | n | 69.0 | 71.6
Cc1ccc(S(=O)(=O)N2CCCCC2)cc1C(=O)Nc1ccc(N2CCOCC2)cc1 | n | n | n | n | n | n | x | x
CCOc1ccc(N(C)S(=O)(=O)c2ccc(C)c(C(=O)OCC(=O)c3c[nH]c4ccccc34)c2)cc1 | n | n | n | n | n | n | x | x
COc1cc2c(cc1OC)C(=O)CC(C)S2 (stereo unspecified) | n | 13.8 | n | n | n | n | 31.9 | 26.2
COc1cc(/C=C2\Oc3cc(O)ccc3C2=O)ccc1O | x | 55 | n | n | n | n | 36 | 36
CC(=NNC(=O)CSc1nnc(-c2ccccc2)n1-c1ccccc1)c1cccc([N+](=O)[O-])c1 | x | n | n | x | x | n | x | x
CC(=O)Oc1ccc2c3c(c(=O)oc2c1C)CCCC3 | n | 167.9 | n | n | n | n | 531.1 | 499.6
CCC[C@H]1[C@@H](NC(=O)/C=C/c2ccccc2)CC[C@@]23CCCN2C(=O)CCC[C@@H]13 | x | x | n | x | x | n | x | x
Cc1ccc(C(=O)Nc2cccc(NC(=O)c3ccc(C)o3)n2)o1 | n | n | n | n | n | n | x | x
O=S(=O)(Nc1cc(C(F)(F)F)ccc1N1CCOCC1)c1ccccc1 | n | n | n | n | n | n | x | x
Cc1cccc(N2CCN(S(=O)(=O)c3c(C)[nH]c(C)c3C(=O)N3CCCC3)CC2C)c1 (stereo unspecified) | n | n | n | n | n | n | x | x
Cc1cccc(C)c1NC(=O)CN(C)C(=O)c1cccc(S(=O)(=O)N2CCN(c3ccc(F)cc3)CC2)c1 | n | n | n | n | n | n | x | x
COc1cccc(/C=N/NC(=O)C(=O)N2CCCCCC2)c1OC | n | n | n | n | n | n | x | x
CN1c2ccccc2-c2nc3ccccc3n2C1c1cccs1 (stereo unspecified) | n | 40.2 | n | n | n | n | n | n
CC1CCN(S(=O)(=O)c2nnc(NC(=O)c3ccccc3Br)s2)CC1 | n | n | n | n | n | n | x | x
c1cc(-c2ccsc2)n2ccnc2c1 | x | n | n | x | n | n | x | x
COc1cccc(C=Nc2ccc(N3CCOCC3)cc2)c1O | n | n | n | n | n | n | x | x
O=C(NCCNc1ccc(Cl)cc1[N+](=O)[O-])c1ccccc1F | n | n | n | n | n | n | x | x
